Assay results of several laboratories.
Protocols differ between the studies behind these lines.
Target: Serine/threonine-protein kinase D1 (PRKD1, Homo sapiens, UniProt Q15139)
One construct used (Q15139 1-912): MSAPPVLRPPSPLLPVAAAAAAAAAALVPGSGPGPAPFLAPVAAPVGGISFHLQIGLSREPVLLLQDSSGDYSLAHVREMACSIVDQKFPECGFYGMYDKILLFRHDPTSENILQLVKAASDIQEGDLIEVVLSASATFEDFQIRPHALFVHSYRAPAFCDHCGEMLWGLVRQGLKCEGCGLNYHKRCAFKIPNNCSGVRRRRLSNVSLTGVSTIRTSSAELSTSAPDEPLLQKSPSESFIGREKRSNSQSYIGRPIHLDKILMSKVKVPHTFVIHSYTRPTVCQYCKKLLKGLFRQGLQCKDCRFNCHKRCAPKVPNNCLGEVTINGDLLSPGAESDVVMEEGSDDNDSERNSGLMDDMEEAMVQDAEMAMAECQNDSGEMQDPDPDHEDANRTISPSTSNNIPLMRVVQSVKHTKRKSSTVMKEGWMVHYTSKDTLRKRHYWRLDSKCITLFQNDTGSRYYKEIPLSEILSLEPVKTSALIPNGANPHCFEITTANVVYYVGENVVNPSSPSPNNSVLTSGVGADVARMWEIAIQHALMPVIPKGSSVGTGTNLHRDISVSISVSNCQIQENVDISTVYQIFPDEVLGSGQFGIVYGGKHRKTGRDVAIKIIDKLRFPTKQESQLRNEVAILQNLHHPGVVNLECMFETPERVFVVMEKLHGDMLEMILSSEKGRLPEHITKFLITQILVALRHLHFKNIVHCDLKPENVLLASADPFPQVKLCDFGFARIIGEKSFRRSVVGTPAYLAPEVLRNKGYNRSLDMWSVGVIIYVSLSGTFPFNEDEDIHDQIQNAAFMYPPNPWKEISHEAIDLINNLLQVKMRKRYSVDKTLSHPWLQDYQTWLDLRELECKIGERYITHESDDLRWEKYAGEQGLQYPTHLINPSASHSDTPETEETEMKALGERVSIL

SMILES	read-out	action	technique	tested at	endpoint	result
Cn1c(=O)n(-c2ccc(C(C)(C)C#N)cc2)c2c3cc(-c4cnc5ccccc5c4)ccc3ncc21	enzyme activity	inhibitor		10 µM	remaining activity	107%
Cn1cncc1C1=CN(c2ncnc3[nH]cnc23)CCS1	enzyme activity	inhibitor	radiometric	2 µM	inhibition	89.2%
O=C(N[C@H]1CCCCC/C=C\C2C[C@@]2(C(=O)O)NC(=O)[C@@H]2C[C@@H](Oc3ccncc3)CN2C1=O)OC1CCCC1 (stereo partly shown)	binding		competition with immobilised ligand	1 µM	remaining binding	96%
CCN(CC)CCNC(=O)c1c(C)[nH]c(/C=C2\C(=O)Nc3ccc(F)cc32)c1C	cell-free assay			0.5 µM	remaining signal	20%
Cc1ncc([N+](=O)[O-])n1C(=NO)c1ccccc1C(F)(F)F	enzyme activity	inhibitor		10 µM	inhibition	7.69%
COc1cccc2c(NCc3ccccc3)nc(-n3c(N)nc4ccccc43)nc12	target engagement in cells	inhibitor	chemoproteomics	20 mM	inhibition	-20.7%
O=C(Nc1cnn(-c2csc(C(=O)NC3COC3)c2)c1)Nc1ccccc1Cl	enzyme activity	inhibitor		5 µM	remaining activity	114%
COc1cc(Cl)c(C(=O)N[C@@H](CN[C@H]2CC[C@@H](N)CC2)Cc2ccc(C#N)cc2)cc1-c1ccc(CN[C@H](C)c2ccc(C)cc2)o1	enzyme activity	inhibitor		1 µM	remaining activity	99%
C[C@@H]1CCN(C(=O)CC#N)C[C@@H]1N(C)c1ncnc2[nH]ccc12	cell-free assay	inhibitor		0.5 µM	remaining signal	97.3%
CCCS(=O)(=O)Nc1ccc(F)c(C(=O)c2c[nH]c3ncc(-c4ccc(Cl)cc4)cc23)c1F	enzyme activity	inhibitor		1 µM	inhibition	< 10%
Cc1ccc(Nc2nccc(N(C)c3ccc4c(C)n(C)nc4c3)n2)cc1S(N)(=O)=O	enzyme activity	inhibitor		0.3 µM	inhibition	9%
CC(C)CC(=O)N1CCc2nc(-c3ccc(Br)cc3)nc(N(C)Cc3ccccc3)c2C1	cell-free assay		competition with immobilised ligand	0.1 µM	remaining binding	87%
CCN(CC)c1ccc(C2=NNC(=O)CC2C)cc1[N+](=O)[O-] (stereo not shown)	enzyme activity	inhibitor		10 µM	remaining activity	14%
COc1cc(/C=C/C(=O)CC(=O)/C=C/c2ccc(O)c(OC)c2)ccc1O	enzyme activity	inhibitor		1 µM	activity vs control	79%
CNC(=O)Nc1ccc2c(c1)[C@@]1(CC2)OC(=O)N(CC(=O)N(Cc2ccc(F)cc2)[C@@H](C)C(F)(F)F)C1=O	cell-free assay		competition with immobilised ligand	1 µM	remaining binding	100%
Cc1ccc(NC(=O)c2ccc(C)c(C(F)(F)F)c2)cc1C#Cc1nn(C2CCC(O)CC2)c2ncnc(N)c12 (stereo not shown)	cell-free assay			10 µM	remaining signal	91%
FC(F)(F)Oc1cccc(-c2cnc3ccc(-c4ccncc4)nn23)c1	enzyme activity	inhibitor	radiometric	5 µM	activity vs control	158%

SMILES	read-out	action	technique	tested at	endpoint	result
CC(C)(O)[C@H]1CC[C@H](Nc2ccc3ncc(-c4cccc(C(F)(F)F)c4)n3n2)CC1	enzyme activity	inhibitor		1 µM	remaining activity	99.5%
CC(C)(C)C(=O)c1sc(NC2CCCCC2)nc1N	enzyme activity	inhibitor		10 µM	remaining activity	85%
Cc1ccc(C(=O)NCc2ccsc2)cc1C#Cc1cn(C(C)C)c2ncnc(N)c12	enzyme activity	inhibitor		1 µM	activity vs control	91%
COc1cc2ncnc(Nc3ccc(Oc4ccccc4)c(C)c3C)c2cc1OC	enzyme activity	inhibitor		1 µM	inhibition	-3%
CC(C)(C)c1nc2c(s1)c1nc(N)ncc1c1ccc(NS(=O)(=O)c3c(F)cccc3F)c(F)c12	enzyme activity	inhibitor	radiometric	1 µM	remaining activity	93%
CC(C)(O)c1cncc(-c2nc3ccc(F)cc3n2C2CC2)c1	cell-free assay		competition with immobilised ligand	1 µM	remaining binding	100%
Cn1cnc(Br)c1C1=CN(c2ncnc3[nH]cnc23)CCS1	enzyme activity	inhibitor	radiometric	2 µM	inhibition	91.4%
O=c1nc(-c2ccccn2)sc2ccccc12	binding		competition with immobilised ligand	1 µM	remaining binding	100%
Cc1cnc(NC2CCOCC2)nc1-n1cnc(C(=O)NC(CN)c2cc(F)cc(Cl)c2)c1 (stereo not shown)	enzyme activity	inhibitor	radiometric	1 µM	remaining activity	0%
CNC(=O)c1cc(Oc2ccc(NC(=O)Nc3ccc(Cl)c(C(F)(F)F)c3)cc2)ccn1	enzyme activity	inhibitor		0.3 µM	inhibition	8%
CS(=O)(=O)NCC[C@H](NC(=O)c1cncc2c1cnn2-c1ccc(F)cc1)c1ccnc(S(C)(=O)=O)c1	cell-free assay		competition with immobilised ligand	1 µM	remaining binding	92%
O=C(Nc1cnn(-c2csc(C(=O)NC3COC3)c2)c1)Nc1c(F)cccc1Cl	enzyme activity	inhibitor		5 µM	remaining activity	90.7%
Cc1nc(Cc2cccc(C(F)(F)F)c2)sc1-c1ccc(C(N)=O)nc1	cell-free assay		competition with immobilised ligand	1 µM	remaining binding	93%
COc1cc(Nc2cnc(C#N)c(O[C@H](C)CN(C)C)n2)ncc1-c1cnn(C)c1	enzyme activity	inhibitor	radiometric	1 µM	remaining activity	106%
Cc1nccc(COC(=O)N2C[C@@H]3[C@@H](CNC(=O)c4ccc5[nH]nnc5c4)[C@@H]3C2)n1	cell-free assay		competition with immobilised ligand	1 µM	remaining binding	100%
CCCOc1ccc(OC)c(F)c1C(=O)c1ccc(C(=O)N[C@@H]2CNC[C@H]2NC(=O)c2ccc3[nH]ncc3c2)cc1	enzyme activity	inhibitor		10 µM	remaining activity	53%
N#CCCc1ccc2c(c1)-c1[nH]c3ccc([N+](=O)[O-])cc3c1CC(=O)N2	cell-free assay			0.5 µM	remaining signal	87.5%
